# In ChEMBL document CHEMBL4699394, “Insights into structural and physicochemical properties required for beta-hematin inhibition of privileged triarylimidazoles” (RSC Med Chem, 2020):
# How the values were obtained:
# HeLa = test: Cytotoxicity against human HeLa cells assessed as reduction in cell viability at 20 uM incubated for 48 hrs by FACS analysis; format: cell-based
# Hemozoin = test: Inhibition of beta-hematin formation assessed as reduction in hemozoin formation incubated for 20 hrs by NP40 detergent-mediated assay
# Method in brief: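 In vitro β-hematin formation assay buffered at acidic pH 4.8 to mimic the parasite digestive vacuole. IC50 is the mean of experiments run in technical triplicate.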
# Plasmodium falciparum [1] = test: Antimalarial activity against Plasmodium falciparum 3D7 infected in human Erythrocyte assessed as plasmodial growth at 20 uM incubated for 48 hrs by FACS analysis relative to control; format: functional
# Plasmodium falciparum [2] = test: Antimalarial activity against Plasmodium falciparum 3D7 infected in human Erythrocyte assessed as reduction in plasmodial growth incubated for 48 hrs by FACS analysis; format: functional, organism-based; details: 3D7, Erythrocyte
# Method in brief: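 Dose-response IC50 against P. falciparum 3D7. Only compounds that reduced parasite viability below 10% in a 20 μM, 48 h single-concentration screen were tested. IC50 is the mean of experiments run in technical triplicate.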
SMILES,Activity (HeLa),IC50 (Hemozoin),IC50 (Hemozoin; read-out: IC50) [µM],Activity (Plasmodium falciparum [1]) [%],IC50 (Plasmodium falciparum [2]) [µM]
Fc1cccc(-c2nc(-c3ccccc3)c(-c3ccccc3)[nH]2)c1,Non-Toxic,Not Active,,,
Clc1cccc(-c2nc(-c3ccccc3)c(-c3ccccc3)[nH]2)c1,Non-Toxic,Not Active,,,
Brc1ccc(-c2nc(-c3ccccc3)[nH]c2-c2ccccc2)cc1,Non-Toxic,,294,,
Clc1ccc(-c2nc(-c3ccc(Cl)cc3)c(-c3ccccc3)[nH]2)cc1,Non-Toxic,,39,,
COc1ccc(-c2nc(-c3ccc(Cl)cc3)c(-c3ccccc3)[nH]2)cc1,Non-Toxic,,20.5,<10,11
c1ccc(-c2nc(-c3ccc4ccccc4c3)[nH]c2-c2ccccc2)cc1,Non-Toxic,Not Active,,,
O=[N+]([O-])c1cccc(-c2nc(-c3ccc(Cl)cc3)c(-c3ccccc3)[nH]2)c1,Non-Toxic,,> 500,,
Fc1ccccc1-c1nc(-c2ccc(Cl)cc2)c(-c2ccccc2)[nH]1,Non-Toxic,,> 500,,
CCC(CC)c1nc(-c2ccccc2)c(-c2ccccc2)[nH]1,Non-Toxic,Not Active,,<10,11
Clc1ccc(-c2nc(-c3ccccc3)[nH]c2-c2ccccc2)cc1,Non-Toxic,,> 500,,
O=[N+]([O-])c1cccc(-c2nc(-c3ccccc3)c(-c3ccccc3)[nH]2)c1,Non-Toxic,Not Active,,,
c1ccc(-c2nc(-c3c[nH]c4ccccc34)[nH]c2-c2ccccc2)cc1,Non-Toxic,,72.8,,
c1ccc(-c2nc(-c3ccco3)[nH]c2-c2ccccc2)cc1,Non-Toxic,,401,,
COc1ccccc1-c1nc(-c2ccccc2)c(-c2ccccc2)[nH]1,Non-Toxic,Not Active,,,
Fc1ccccc1-c1nc(-c2ccccc2)c(-c2ccccc2)[nH]1,Non-Toxic,,> 500,,
Cc1ccccc1-c1nc(-c2ccccc2)c(-c2ccccc2)[nH]1,Non-Toxic,,> 500,,
COc1ccc(-c2nc(-c3ccc(Br)cc3)c(-c3ccccc3)[nH]2)cc1,Non-Toxic,,20.3,<10,1.5
CCN(CC)CCCC(C)Nc1ccnc2cc(Cl)ccc12 (configuration not stated) [CHLOROQUINE],,,16.9,,
Brc1ccc(-c2nc(-c3ccccc3)c(-c3ccccc3)[nH]2)cc1,Non-Toxic,,489,,
O=[N+]([O-])c1ccccc1-c1nc(-c2ccccc2)c(-c2ccccc2)[nH]1,Non-Toxic,Not Active,,,
COc1ccc(-c2nc(-c3ccccc3)c(-c3ccccc3)[nH]2)cc1,Non-Toxic,,48.1,,
Clc1ccc(-c2nc(-c3ccccc3)c(-c3ccccc3)[nH]2)cc1,Non-Toxic,Not Active,,,
Clc1ccc(-c2nc(-c3ccc(Br)cc3)[nH]c2-c2ccccc2)cc1,Non-Toxic,,28.8,<10,8
Brc1ccc(-c2nc(-c3ccccc3)[nH]c2-c2ccc(Br)cc2)cc1,Non-Toxic,Not Active,,<10,13
Cc1ccc(-c2nc(-c3ccccc3)c(-c3ccccc3)[nH]2)cc1,Non-Toxic,,156,,
Fc1ccc(-c2nc(-c3ccc(Cl)cc3)c(-c3ccccc3)[nH]2)cc1,Non-Toxic,,28,<10,6.5
Brc1ccc(-c2nc(-c3ccc(Br)cc3)c(-c3ccccc3)[nH]2)cc1,Non-Toxic,,54.2,,
c1ccc(-c2nc(C3CCCCC3)[nH]c2-c2ccccc2)cc1,Non-Toxic,,> 500,,
